ChEMBL document CHEMBL4715918, “Syntheses and evaluation of acridone-naphthalimide derivatives for regulating oncogene PDGFR-β expression” (Bioorg Med Chem, 2021)
Calls of active or inactive are those of the source. The calls are words filed in the database; no cut-off is given here.

Experiments:
[1] = tested on: Quadruplex DNA; experiment: Binding affinity to 5'-biotin-d [GCTGGGAGAAGGGGGGGCGGCGGGGCAGGGAGGGTGGACGC]-3' G4-quadruplex DNA (unknown origin) assessed as change in melting temperature at 10 uM by CD spectroscopy; assay type: nucleic-acid assay
How it was run: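 Oligomer 2 µM in Tris-HCl pH 7.4, annealed (95 °C for 5 min, slow cooling, 4 °C overnight). Ligand 10 µM. CD ellipticity followed at 263 nm over 25–95 °C; ΔTm taken against DNA alone.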

[2] = tested on: MCF7; experiment: Binding affinity to wild type PDGFRbeta promoter (unknown origin) in human MCF7 cells assessed as down regulation of PDGFRbeta mRNA expression at 1.25 to 20 uM after 12 hrs by RT-PCR analysis; assay type: cell-based; details: dose 1.25-20 µM
[3] = Binding affinity to 5'-FAM-GCGTCCACCCTCCCTGCCCCGCCGCCCCCCCTTCTCCCAGC-TAMRA-3' i-motif DNA (unknown origin) assessed as unfolding i-motif structure by measuring reduction in I585/I518 ratio at 2 to 10 equiv by FRET assay; details: dose 2-10 equiv
How it was run: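 FRET probe dual-labelled FAM donor/TAMRA acceptor, annealed, 10 µM in 30 mM BPES buffer with 1 mM EDTA, 100 mM KCl; compound added in equal volume. Emission 500–700 nm recorded, corrected for compound signal in the same buffer; I585/I518 ratio compared. The i-motif forms at pH 6.2 and unfolds at pH 6.4.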

[4] = tested on: Quadruplex DNA; experiment: Binding affinity to 5'-FAM-GGGAGAAGGGGGGGCGGCGGGGCAGGGAGGGTGGAC-TAMRA-3' G4-quadruplex DNA (unknown origin) assessed as stabilization G4-quadruplex structure by measuring increase in I585/I518 ratio by FRET assay; assay type: nucleic-acid assay; details: dose 2-10 equiv
How it was run: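 FRET probe dual-labelled FAM/TAMRA, annealed, 10 µM in 10 mM Tris-HCl pH 7.4 with 10 mM KCl; compound added in equal volume. Emission 500–700 nm recorded, corrected for compound signal in the same buffer; I585/I518 ratio compared.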

[5] = Binding affinity to FAM-labeled 5'-biotin-d [GCGTCCACCCTCCCTGCCCCGCCGCCCCCCCITCTCCCAGC]-3' i-motif DNA (unknown origin) by microscale thermophoresis assay
How it was run: (§1)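 Microscale thermophoresis with DNA held constant at 1 µM. Compound serially diluted 3:4 from 10 µM over 12 points. Samples run in standard glass capillaries with LED and laser power both at 20%. KD derived by fitting.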

[6] = molecular target: Quadruplex DNA; experiment: Binding affinity to FAM-labeled 5'-biotin-d [GCTGGGAGAAGGGGGGGCGGCGGGGCAGGGAGGGTGGACGC]-3' G4-quadruplex DNA (unknown origin) by microscale thermophoresis assay; assay type: nucleic-acid assay; how it was run: as §1
[7] = Binding affinity to 5'-biotin-d [GCGTCCACCCTCCCTGCCCCGCCGCCCCCCCITCTCCCAGC]-3' i-motif DNA (unknown origin) assessed as change in melting temperature at 10 uM by CD spectroscopy
How it was run: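 Oligomer 2 µM in BPES buffer pH 5.5, heated to 95 °C for 5 min, cooled slowly and held at 4 °C overnight. Ligand 10 µM. CD ellipticity followed at 288 nm from 25–95 °C (1 mm cuvette); Tm derived, ΔTm against DNA alone.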

[8] = Binding affinity to FAM-labeled 5'-biotin-d[TATAGCTATA-HEG-TATAGCTATA]- 3' duplex DNA (unknown origin) by microscale thermophoresis assay; how it was run: as §1

For `C[n+]1ccc(-c2c3nc(c(-c4cc[n+](C)cc4)c4ccc([nH]4)c(-c4cc[n+](C)cc4)c4ccc([nH]4)c(-c4cc[n+](C)cc4)c4nc2C=C4)C=C3)cc1` [TMPYP4], the ΔTm [1] was > 20 °C, the Activity [2] was “Dose-dependent effect” and the Activity [3] was “inactive”. The Activity [4] was “Dose-dependent effect”, the Kd [5] was 463 µM and the Kd [6] was 3.96 µM. The ΔTm [7] was 0.11 °C and the Kd [8] was 1310 µM.
